According to ChEMBL document CHEMBL1128436, “Synthesis and biological evaluation of a new series of sterols as potential hypocholesterolemic agents” (1995):
Active and inactive are the calls of the source. No cut-off for these calls is given here.

What was measured:
Mesocricetus auratus [1] = species: Mesocricetus auratus; test: Serum cholesterol level changes with relative to the control value (313(24)) in hamsters at a dose of 0.2% of diet for 1 week
[2] = target: Low-density lipoprotein receptor (Homo sapiens) (UniProt P01130); test: Capability of derepressing the transcription of human Low density lipoprotein receptor promoter in the presence of 25-hydroxycholesterol in CHO cells by luciferase assay; NA= Not active within the test range 0-20 ug/mL; assay type: cell-based
Procedure, shortened: (§1)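 Stably transfected CHO clone S27/B30 (LDL receptor promoter fused to firefly luciferase), grown to confluence (2-3 days, 37 °C, 5% CO2). Then 24 h in serum-free assay medium (DMEM/Ham's F-12 3:1, 0.5% bovine albumin) with 25-hydroxycholesterol 0.5 μg/mL plus compound at 0.30-20 μg/mL from ethanol stock, triplicate wells. Lysate luciferase peak light per μg protein (Coomassie). EC30 = concentration giving 30% rise over control. MA = % specific induction at 20 μg/mL.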

Cricetinae gen. sp. [3] = test: Total serum cholesterol level with relative to the control value (313(24)) in hamsters at a dose of 0.2% of diet for 1 week; assay type: functional, Cricetulus griseus
[4] = target: Low-density lipoprotein receptor (Homo sapiens) (UniProt P01130); test: Capability of derepressing the transcription of Low density lipoprotein receptor promoter in the presence of 25-hydroxycholesterol in CHO cells measured as maximum activity at 20 ug/mL; assay type: cell-based
Procedure, shortened: as §1

Mesocricetus auratus [5] = species: Mesocricetus auratus; test: Serum cholesterol level change relative to the control value (425(58)) in hamsters at a dose of 0.2% of diet for 1 week
[6] = target: Low-density lipoprotein receptor (Homo sapiens) (UniProt P01130); test: Capability of derepressing the transcription of human Low density lipoprotein receptor promoter in the presence of 25-hydroxycholesterol in CHO cells by luciferase assay; assay type: cell-based
Procedure, shortened: as §1

CHO [7] = test: Capability of derepressing the transcription of SV40 promoter in CHO cells by luciferase assay; NA= Not active within the test range 0-20 ug/mL; assay type: functional, cell-based; details: Cricetulus griseus
Procedure, shortened: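 Counter-screen in CHO clone SV40/LN9, with luciferase driven by the SV40 promoter. Confluent monolayers were given compound at 0.30-20 μg/mL for 24 h in serum-free albumin assay medium, triplicate wells. Lysates were read for luciferase peak luminescence, normalized to lysate protein.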

Cricetinae gen. sp. [8] = test: Total serum cholesterol level with relative to the control value (425(58)) in hamsters at a dose of 0.2% of diet for 1 week; assay type: functional, Cricetulus griseus
Cricetinae gen. sp. [9] = test: Serum cholesterol level change relative to the control value [320(14)] in hamsters at a dose of 0.2% of diet for 1 week; assay type: functional, Cricetulus griseus
Cricetinae gen. sp. [10] = test: Total serum cholesterol level with relative to the control value [320(14)] in hamsters at a dose of 0.2% of diet for 1 week; assay type: functional, Cricetulus griseus
CHO [11] = test: In vitro [1-14C]-acetate]-cholesterol biosynthesis inhibition assay (14CACBI) in CHO cells; neg = Negative :no effect on biosynthesis of cholesterol; assay type: functional, cell-based; details: Cricetulus griseus
Procedure, shortened: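 Confluent CHO cells in replicate 100 mm dishes were held 20 h in assay medium without 25-hydroxycholesterol, with ethanol vehicle (0.5% v/v) or compound at 20 μg/mL. [1-14C]acetate was then added (final 1 μCi/mL) for 4 h more. Cells were scraped and sonicated, lipids separated, and the cholesterol band scraped and counted by scintillation.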

Mesocricetus auratus [12] = species: Mesocricetus auratus; test: Serum cholesterol level change relative to the control value [383(13)] in hamsters at a dose of 0.2% of diet for 1 week
Cricetinae gen. sp. [13] = test: Total serum cholesterol level with relative to the control value [383(13)] in hamsters at a dose of 0.2% of diet for 1 week; assay type: functional, Cricetulus griseus
[14] = target: Low-density lipoprotein receptor (Homo sapiens) (UniProt P01130); test: Luciferase activity (LDLR/Luc) expressed as light units/microg assayed in LMB the percentage specific light induction of agent over the control at concentration of 20 ug/mL was determined in vitro.
Procedure, shortened: as §1

Cricetinae gen. sp. [15] = test: Total serum cholesterol level with relative to the control value (366(24)) in hamsters at a dose of 0.2% of diet for 1 week; assay type: functional, Cricetulus griseus
Mesocricetus auratus [16] = species: Mesocricetus auratus; test: Serum cholesterol level change relative to the control value (333(23)) in hamsters at a dose of 0.2% of diet for 1 week
Cricetinae gen. sp. [17] = test: Serum cholesterol level change relative to the control value (274(23)) in hamsters at a dose of 0.2% of diet for 1 week; assay type: functional, Cricetulus griseus
Cricetinae gen. sp. [18] = test: Total serum cholesterol level with relative to the control value (333(23)) in hamsters at a dose of 0.2% of diet for 1 week; assay type: functional, Cricetulus griseus
Cricetinae gen. sp. [19] = test: Total serum cholesterol level with relative to the control value (274(23)) in hamsters at a dose of 0.2% of diet for 1 week; assay type: functional, Cricetulus griseus
Mesocricetus auratus [20] = species: Mesocricetus auratus; test: Serum cholesterol level change relative to the control value (366(24)) in hamsters at a dose of 0.2% of diet for 1 week
Mesocricetus auratus [21] = species: Mesocricetus auratus; test: Serum cholesterol level change relative to the control value (383(13)) in hamsters at a dose of 0.2% of diet for 1 week
Mesocricetus auratus [22] = species: Mesocricetus auratus; test: Serum cholesterol level change relative to the control value (306(27)) was calculated.i n hamsters at a dose of 0.2% of diet for 1 week
Cricetinae gen. sp. [23] = test: Total serum cholesterol level with relative to the control value (383(13)) in hamsters at a dose of 0.2% of diet for 1 week; assay type: functional, Cricetulus griseus
Cricetinae gen. sp. [24] = test: Serum cholesterol level changes with relative to the control value (425(58)) in hamsters at a dose of 0.2% of diet for 1 week; assay type: functional, Cricetulus griseus
Cricetinae gen. sp. [25] = test: Total serum cholesterol level with relative to the control value (306(27) in hamsters at a dose of 0.2% of diet for 1 week; assay type: functional, Cricetulus griseus
Mesocricetus auratus [26] = species: Mesocricetus auratus; test: Serum cholesterol level change relative to the control value (320(14)) in hamsters at a dose of 0.2% of diet for 1 week
Mesocricetus auratus [27] = species: Mesocricetus auratus; test: Serum cholesterol level change relative to the control value (313(24)) in hamsters at a dose of 0.2% of diet for 1 week
Cricetinae gen. sp. [28] = test: Total serum cholesterol level with relative to the control value (320(14)) in hamsters at a dose of 0.2% of diet for 1 week; assay type: functional, Cricetulus griseus
Mesocricetus auratus [29] = species: Mesocricetus auratus; test: Serum cholesterol level changes with relative to the control value (333(23)) in hamsters at a dose of 0.2% of diet for 1 week

Sequence of Low-density lipoprotein receptor (Homo sapiens) (P01130 whole entry, the tested form may be a part): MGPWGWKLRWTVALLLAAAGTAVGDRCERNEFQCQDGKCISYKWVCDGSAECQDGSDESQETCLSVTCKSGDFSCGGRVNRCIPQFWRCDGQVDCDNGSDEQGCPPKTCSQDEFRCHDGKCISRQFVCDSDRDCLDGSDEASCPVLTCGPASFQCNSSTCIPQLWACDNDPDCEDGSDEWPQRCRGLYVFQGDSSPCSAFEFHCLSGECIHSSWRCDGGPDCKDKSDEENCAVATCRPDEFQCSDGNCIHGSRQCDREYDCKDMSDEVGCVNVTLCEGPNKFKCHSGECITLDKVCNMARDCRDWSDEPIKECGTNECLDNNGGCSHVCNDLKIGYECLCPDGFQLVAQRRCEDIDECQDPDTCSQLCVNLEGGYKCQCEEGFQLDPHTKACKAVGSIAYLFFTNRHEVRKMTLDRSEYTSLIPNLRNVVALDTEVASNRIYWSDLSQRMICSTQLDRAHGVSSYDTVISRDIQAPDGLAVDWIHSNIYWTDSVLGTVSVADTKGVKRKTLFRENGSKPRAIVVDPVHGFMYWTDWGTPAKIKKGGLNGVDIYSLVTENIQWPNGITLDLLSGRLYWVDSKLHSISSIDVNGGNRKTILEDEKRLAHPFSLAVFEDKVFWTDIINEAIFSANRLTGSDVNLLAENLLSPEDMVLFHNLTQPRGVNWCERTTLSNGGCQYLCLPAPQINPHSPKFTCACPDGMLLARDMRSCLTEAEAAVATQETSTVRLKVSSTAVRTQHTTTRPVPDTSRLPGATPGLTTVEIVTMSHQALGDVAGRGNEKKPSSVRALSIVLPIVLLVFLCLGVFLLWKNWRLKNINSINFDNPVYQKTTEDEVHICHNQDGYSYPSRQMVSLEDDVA

Row | SMILES | Relative change (Mesocricetus auratus [1]) | Total cholesterol (Cricetinae gen. sp. [3]) | MA [4] | EC30 [6] | Activity (CHO [7]) | Activity (CHO [11]) | also measured
1 | C/C=C/C[C@H]1C2CC[C@H]3[C@@H]4CC[C@H]([C@H](C)CCCC(C)C)[C@@]4(C)CC[C@@H]3[C@@]2(C)CC[C@@H]1O (stereo partly drawn) | -22% | 245 mg/dL |  |  |  |  | EC30 [2]: inactive
2 | C=C(Cl)C[C@H]1C2CC[C@H]3[C@@H]4CC[C@H]([C@H](C)CC[C@@H](CC)C(C)C)[C@@]4(C)CC[C@@H]3[C@@]2(C)CC[C@H]1O (stereo partly drawn) |  |  | 120% | 4.2 µM | inactive |  | Relative change (Mesocricetus auratus [5]): -43%; Total cholesterol (Cricetinae gen. sp. [8]): 241 mg/dL
3 | CC(C)CCC[C@@H](C)[C@H]1CC[C@H]2[C@@H]3CCC4[C@H](Cc5ccc(OC(F)(F)F)cc5)[C@H](O)CC[C@]4(C)[C@H]3CC[C@]12C (stereo partly drawn) |  |  | 71% | 15 µM | inactive |  | Control (Cricetinae gen. sp. [9]): -34%; Total cholesterol (Cricetinae gen. sp. [10]): 209 mg/dL
4 | C=CC[C@H]1C2CC[C@H]3[C@@H]4CC[C@H]([C@H](C)CCCC(C)C)[C@@]4(C)CC[C@@H]3[C@@]2(C)CC[C@@H]1O (stereo partly drawn) | -37% | 198 mg/dL |  |  |  |  | EC30 [2]: inactive
5 | CC(C)CCC[C@@H](C)[C@H]1CC[C@H]2[C@@H]3CCC4[C@H](Cc5ccc(I)cc5)[C@H](O)CC[C@]4(C)[C@H]3CC[C@]12C (stereo partly drawn) |  |  | 80% | 2.8 µM | inactive | Negative | Relative change (Mesocricetus auratus [12]): -37%; Total cholesterol (Cricetinae gen. sp. [13]): 240 mg/dL
6 | C/C=C/C[C@H]1C2CC[C@H]3[C@@H]4CC[C@H]([C@H](C)CCCC(C)C)[C@@]4(C)CC[C@@H]3[C@@]2(C)CC[C@H]1O (stereo partly drawn) | -33% | 210 mg/dL |  | 11 µM | inactive | Negative | MA [14]: 86%
7 | C=CC[C@H]1C2CC[C@H]3[C@@H]4CC[C@H]([C@H](C)CCCC(C)C)[C@@]4(C)CC[C@@H]3[C@@]2(C)CC[C@H]1O (stereo partly drawn) |  | 167 mg/dL | 127% | 2.9 µM | inactive | Negative | Total cholesterol (Cricetinae gen. sp. [15]): 174 mg/dL; Relative change (Mesocricetus auratus [16]): -40%; Relative change (Cricetinae gen. sp. [17]): -31%; Total cholesterol (Cricetinae gen. sp. [18]): 199 mg/dL; Total cholesterol (Cricetinae gen. sp. [19]): 188 mg/dL; Relative change (Mesocricetus auratus [20]): -53%; Relative change (Mesocricetus auratus [21]): -49%; Relative change (Mesocricetus auratus [22]): -51%; Total cholesterol (Cricetinae gen. sp. [23]): 197 mg/dL; Total cholesterol (Cricetinae gen. sp. [8]): 213 mg/dL; Relative change (Cricetinae gen. sp. [24]): -50%; Total cholesterol (Cricetinae gen. sp. [25]): 151 mg/dL; Relative change (Mesocricetus auratus [26]): -47%; Relative change (Mesocricetus auratus [27]): -47%; Total cholesterol (Cricetinae gen. sp. [28]): 168 mg/dL
8 | C=C(Cl)C[C@H]1C2CC[C@H]3[C@@H]4CC[C@H]([C@H](C)CCCC(C)C)[C@@]4(C)CC[C@@H]3[C@@]2(C)CC[C@H]1O (stereo partly drawn) |  |  | 141% | 1.8 µM | inactive |  | Total cholesterol (Cricetinae gen. sp. [18]): 200 mg/dL; Relative change (Mesocricetus auratus [29]): -40%
